Reference: ChEMBL document CHEMBL1914304 (J Med Chem, 2011)

Tests used:
[1] = molecular target: T1, Potassium/sodium hyperpolarization-activated cyclic nucleotide-gated channel 4 (Homo sapiens) (UniProt Q9Y3Q4); assay: Inhibition of HCN4 at 10 uM after 5 mins by patch clamp assay
T1 sequence (whole entry): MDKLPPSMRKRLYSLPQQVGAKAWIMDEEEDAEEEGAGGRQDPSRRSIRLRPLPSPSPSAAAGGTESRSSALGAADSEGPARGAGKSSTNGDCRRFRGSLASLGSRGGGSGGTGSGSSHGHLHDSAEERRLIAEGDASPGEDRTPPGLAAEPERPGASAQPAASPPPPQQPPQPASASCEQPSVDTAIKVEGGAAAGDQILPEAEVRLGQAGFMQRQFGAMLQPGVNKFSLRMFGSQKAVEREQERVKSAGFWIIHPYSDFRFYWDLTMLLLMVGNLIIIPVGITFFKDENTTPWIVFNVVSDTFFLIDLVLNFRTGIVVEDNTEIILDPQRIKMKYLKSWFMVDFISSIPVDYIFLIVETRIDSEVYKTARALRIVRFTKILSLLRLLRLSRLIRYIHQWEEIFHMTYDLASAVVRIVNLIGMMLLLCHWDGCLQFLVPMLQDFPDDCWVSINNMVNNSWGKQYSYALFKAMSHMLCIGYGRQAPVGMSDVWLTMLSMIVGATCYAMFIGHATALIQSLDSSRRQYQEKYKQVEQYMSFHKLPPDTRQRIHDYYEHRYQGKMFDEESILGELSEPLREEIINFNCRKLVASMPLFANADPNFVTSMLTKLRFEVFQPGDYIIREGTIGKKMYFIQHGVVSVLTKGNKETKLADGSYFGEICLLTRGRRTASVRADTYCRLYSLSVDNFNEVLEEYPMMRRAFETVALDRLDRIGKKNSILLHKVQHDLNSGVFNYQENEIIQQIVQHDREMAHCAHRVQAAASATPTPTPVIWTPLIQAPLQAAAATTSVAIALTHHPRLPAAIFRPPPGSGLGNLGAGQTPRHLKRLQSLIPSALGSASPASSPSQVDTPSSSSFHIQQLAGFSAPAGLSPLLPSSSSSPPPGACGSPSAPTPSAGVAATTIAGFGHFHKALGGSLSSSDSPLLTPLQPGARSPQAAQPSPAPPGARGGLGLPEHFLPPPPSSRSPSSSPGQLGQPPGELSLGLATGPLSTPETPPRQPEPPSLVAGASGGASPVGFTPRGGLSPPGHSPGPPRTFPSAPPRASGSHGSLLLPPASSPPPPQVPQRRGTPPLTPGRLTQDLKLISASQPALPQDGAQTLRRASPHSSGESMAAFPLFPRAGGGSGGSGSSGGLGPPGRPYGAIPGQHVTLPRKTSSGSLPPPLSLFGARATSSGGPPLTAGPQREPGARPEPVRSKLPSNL
Summary of the method: (§1)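 Cardiac ion channel panel run by a contract lab on an automated parallel patch-clamp system at room temperature. Each of 12 cardiac channels was tested with 10 µM compound for 5 min exposure, in two cells per channel (n ≥ 2). Values are reported as mean % inhibition.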

Kir2.1 = molecular target: T2, Kir2.1 (Homo sapiens, UniProt P63252); assay: Inhibition of Kir2.1 at 10 uM after 5 mins by patch clamp assay; summary of the method: as §1
T2 sequence (P63252 whole entry): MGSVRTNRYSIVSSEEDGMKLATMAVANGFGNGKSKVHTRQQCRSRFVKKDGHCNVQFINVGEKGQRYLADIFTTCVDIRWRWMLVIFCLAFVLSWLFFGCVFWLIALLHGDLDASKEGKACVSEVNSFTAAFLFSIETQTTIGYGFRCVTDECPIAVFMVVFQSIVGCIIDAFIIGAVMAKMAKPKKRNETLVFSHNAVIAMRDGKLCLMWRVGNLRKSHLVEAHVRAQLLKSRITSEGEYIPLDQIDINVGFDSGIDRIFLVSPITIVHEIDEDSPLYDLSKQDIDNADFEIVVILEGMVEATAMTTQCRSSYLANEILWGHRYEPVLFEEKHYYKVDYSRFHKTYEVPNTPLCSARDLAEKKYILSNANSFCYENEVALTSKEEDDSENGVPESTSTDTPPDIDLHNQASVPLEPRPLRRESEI

[2] = molecular target: Voltage-dependent T-type calcium channel subunit alpha-1H (Homo sapiens) (UniProt O95180); assay: Inhibition of Cav3.2 at 10 uM after 5 mins by patch clamp assay
Chain of Voltage-dependent T-type calcium channel subunit alpha-1H (Homo sapiens) (O95180 whole entry): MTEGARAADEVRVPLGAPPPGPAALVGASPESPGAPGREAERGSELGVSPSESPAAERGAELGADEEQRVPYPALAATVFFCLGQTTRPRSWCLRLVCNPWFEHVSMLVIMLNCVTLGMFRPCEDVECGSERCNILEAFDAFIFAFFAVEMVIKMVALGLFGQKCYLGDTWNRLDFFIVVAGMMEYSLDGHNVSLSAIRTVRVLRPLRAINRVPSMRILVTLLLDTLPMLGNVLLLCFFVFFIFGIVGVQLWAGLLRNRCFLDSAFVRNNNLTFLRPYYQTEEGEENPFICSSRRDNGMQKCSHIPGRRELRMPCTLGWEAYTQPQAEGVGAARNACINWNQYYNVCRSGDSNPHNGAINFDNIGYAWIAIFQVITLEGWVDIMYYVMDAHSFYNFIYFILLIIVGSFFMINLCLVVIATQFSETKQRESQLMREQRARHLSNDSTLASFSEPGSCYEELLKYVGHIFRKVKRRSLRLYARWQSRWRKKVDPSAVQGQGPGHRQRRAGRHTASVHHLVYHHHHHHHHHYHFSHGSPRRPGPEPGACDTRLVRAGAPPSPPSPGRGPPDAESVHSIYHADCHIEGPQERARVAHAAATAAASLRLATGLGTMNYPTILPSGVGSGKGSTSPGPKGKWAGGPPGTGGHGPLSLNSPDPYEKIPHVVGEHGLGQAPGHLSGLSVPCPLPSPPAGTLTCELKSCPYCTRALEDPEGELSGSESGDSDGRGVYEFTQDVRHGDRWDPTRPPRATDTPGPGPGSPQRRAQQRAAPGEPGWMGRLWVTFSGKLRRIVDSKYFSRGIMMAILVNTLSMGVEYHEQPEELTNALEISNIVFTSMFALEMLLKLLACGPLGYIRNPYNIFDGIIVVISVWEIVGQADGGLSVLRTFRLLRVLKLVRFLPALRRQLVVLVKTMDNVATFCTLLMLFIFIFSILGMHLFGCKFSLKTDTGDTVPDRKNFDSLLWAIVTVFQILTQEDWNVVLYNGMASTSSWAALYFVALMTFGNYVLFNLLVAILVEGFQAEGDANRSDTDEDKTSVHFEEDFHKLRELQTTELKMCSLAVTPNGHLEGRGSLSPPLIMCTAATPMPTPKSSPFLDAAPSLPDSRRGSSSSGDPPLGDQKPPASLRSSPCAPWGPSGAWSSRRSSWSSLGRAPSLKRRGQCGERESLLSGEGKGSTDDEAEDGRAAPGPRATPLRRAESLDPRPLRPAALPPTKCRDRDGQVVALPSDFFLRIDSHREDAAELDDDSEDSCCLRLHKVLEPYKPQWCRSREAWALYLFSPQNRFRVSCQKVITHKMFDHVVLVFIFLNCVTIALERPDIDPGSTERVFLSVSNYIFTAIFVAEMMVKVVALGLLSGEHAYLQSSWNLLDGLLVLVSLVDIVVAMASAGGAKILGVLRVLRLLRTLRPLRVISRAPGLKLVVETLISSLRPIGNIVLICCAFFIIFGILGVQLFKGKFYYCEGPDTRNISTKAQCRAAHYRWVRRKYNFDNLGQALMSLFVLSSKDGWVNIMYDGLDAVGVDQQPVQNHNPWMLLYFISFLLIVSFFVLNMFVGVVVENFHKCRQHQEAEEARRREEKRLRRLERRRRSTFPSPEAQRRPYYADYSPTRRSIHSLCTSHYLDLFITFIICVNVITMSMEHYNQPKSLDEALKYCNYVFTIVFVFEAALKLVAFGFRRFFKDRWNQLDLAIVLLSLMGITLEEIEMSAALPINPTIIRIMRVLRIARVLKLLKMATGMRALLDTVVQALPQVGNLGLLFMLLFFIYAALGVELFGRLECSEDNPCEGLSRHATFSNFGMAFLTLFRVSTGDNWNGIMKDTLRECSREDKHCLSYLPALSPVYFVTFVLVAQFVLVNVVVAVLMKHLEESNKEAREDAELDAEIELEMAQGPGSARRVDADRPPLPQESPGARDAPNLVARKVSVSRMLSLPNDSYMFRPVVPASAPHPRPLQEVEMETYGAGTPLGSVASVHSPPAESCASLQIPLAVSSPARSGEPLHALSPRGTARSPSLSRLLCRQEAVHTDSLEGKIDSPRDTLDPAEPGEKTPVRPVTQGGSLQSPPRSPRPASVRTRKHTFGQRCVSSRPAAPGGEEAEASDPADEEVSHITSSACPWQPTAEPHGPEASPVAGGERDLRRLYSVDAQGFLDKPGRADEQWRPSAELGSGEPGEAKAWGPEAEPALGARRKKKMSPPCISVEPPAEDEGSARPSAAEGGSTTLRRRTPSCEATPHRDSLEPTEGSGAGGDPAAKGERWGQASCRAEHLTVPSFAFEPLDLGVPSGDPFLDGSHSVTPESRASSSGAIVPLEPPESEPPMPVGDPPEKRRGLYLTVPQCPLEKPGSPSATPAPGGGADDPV
Summary of the method: (§2)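 Fixed-concentration screen across a panel of 12 cloned cardiac ion channels. The compound was tested at 10 µM for 5 min exposure at room temperature by automated parallel patch clamp, in two cells (n ≥ 2) per channel. Values are mean percent inhibition of channel current.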

[3] = molecular target: Sulfonylurea receptor 2, Kir6.2 (Homo sapiens, UniProt O60706+Q14654); assay: Inhibition of human kir6.2/SUR2A ion channel coexpressed in human HEK293 cells after 5 mins by patch clamp assay; assay type: cell-based
Chain of Sulfonylurea receptor 2, Kir6.2 (Q14654 whole entry): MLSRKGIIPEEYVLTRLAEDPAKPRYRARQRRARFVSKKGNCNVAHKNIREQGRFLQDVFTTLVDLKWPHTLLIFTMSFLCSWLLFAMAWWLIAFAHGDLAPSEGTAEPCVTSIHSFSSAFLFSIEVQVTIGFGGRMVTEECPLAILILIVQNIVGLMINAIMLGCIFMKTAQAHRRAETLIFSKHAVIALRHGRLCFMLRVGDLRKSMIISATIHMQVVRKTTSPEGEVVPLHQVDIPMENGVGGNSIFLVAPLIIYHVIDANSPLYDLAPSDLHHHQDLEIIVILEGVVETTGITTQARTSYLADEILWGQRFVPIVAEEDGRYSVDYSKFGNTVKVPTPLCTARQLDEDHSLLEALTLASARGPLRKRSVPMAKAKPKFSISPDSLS
Chain of Sulfonylurea receptor 2, Kir6.2 (O60706 whole entry): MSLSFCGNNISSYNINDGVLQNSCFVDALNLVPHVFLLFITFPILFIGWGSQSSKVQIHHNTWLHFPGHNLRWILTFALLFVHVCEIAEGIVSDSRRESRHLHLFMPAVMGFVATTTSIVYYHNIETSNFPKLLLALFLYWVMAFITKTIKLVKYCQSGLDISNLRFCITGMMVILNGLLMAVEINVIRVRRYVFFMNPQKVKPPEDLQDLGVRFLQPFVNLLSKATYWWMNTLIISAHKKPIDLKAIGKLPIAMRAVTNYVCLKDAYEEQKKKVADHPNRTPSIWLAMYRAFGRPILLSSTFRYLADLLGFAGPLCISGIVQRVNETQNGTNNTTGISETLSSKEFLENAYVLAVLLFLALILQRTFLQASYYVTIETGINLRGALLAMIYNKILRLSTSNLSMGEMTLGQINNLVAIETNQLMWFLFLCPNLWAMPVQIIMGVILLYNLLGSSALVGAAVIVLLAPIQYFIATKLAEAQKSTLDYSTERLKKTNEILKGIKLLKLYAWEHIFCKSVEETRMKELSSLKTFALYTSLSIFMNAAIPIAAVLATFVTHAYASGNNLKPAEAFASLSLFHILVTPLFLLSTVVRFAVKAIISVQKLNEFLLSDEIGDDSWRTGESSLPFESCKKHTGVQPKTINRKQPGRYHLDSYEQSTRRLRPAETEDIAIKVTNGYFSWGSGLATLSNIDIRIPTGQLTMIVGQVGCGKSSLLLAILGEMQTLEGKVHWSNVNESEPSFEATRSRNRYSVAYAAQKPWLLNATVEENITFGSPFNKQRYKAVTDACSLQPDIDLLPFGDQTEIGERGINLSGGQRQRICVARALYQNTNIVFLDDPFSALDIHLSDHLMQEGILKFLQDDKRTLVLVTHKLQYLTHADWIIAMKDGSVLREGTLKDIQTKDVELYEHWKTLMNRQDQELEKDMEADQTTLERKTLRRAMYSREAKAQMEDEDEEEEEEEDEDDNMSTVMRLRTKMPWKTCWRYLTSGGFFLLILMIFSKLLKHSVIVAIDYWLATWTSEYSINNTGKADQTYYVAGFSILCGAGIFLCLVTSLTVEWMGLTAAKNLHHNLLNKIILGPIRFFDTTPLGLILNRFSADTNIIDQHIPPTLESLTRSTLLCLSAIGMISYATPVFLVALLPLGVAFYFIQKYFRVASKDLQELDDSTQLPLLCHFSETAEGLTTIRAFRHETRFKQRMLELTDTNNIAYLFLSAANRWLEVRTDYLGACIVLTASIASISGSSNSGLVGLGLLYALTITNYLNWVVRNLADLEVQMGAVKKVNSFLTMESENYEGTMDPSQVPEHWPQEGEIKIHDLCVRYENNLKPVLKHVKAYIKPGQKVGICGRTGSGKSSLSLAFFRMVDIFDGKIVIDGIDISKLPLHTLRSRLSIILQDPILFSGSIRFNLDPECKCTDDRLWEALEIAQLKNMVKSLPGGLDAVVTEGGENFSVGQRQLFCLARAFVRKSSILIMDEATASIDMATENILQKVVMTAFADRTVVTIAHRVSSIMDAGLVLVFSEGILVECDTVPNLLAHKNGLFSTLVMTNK
Summary of the method: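 Human KCNJ11 (Kir6.2) and SUR2A were co-expressed in HEK293 cells to give the ATP-sensitive current IKATP. The assay was run at room temperature by automated parallel patch clamp, with dose-response at 0.2, 0.6, 1.6 and 5 µM. Exposure was 5 min per concentration, with each concentration in two cells (n ≥ 2).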

[4] = molecular target: Sulfonylurea receptor 2, Kir6.2 (Homo sapiens) (UniProt Q14654+O60706); assay: Inhibition of Kir6.2/SUR2A at 10 uM after 5 mins by patch clamp assay; summary of the method: as §2
Kv4.3 = molecular target: T3, Kv4.3 (Homo sapiens, UniProt Q9UK17); assay: Inhibition of Kv4.3 at 10 uM after 5 mins by patch clamp assay; summary of the method: as §1
T3 sequence (Q9UK17 whole entry): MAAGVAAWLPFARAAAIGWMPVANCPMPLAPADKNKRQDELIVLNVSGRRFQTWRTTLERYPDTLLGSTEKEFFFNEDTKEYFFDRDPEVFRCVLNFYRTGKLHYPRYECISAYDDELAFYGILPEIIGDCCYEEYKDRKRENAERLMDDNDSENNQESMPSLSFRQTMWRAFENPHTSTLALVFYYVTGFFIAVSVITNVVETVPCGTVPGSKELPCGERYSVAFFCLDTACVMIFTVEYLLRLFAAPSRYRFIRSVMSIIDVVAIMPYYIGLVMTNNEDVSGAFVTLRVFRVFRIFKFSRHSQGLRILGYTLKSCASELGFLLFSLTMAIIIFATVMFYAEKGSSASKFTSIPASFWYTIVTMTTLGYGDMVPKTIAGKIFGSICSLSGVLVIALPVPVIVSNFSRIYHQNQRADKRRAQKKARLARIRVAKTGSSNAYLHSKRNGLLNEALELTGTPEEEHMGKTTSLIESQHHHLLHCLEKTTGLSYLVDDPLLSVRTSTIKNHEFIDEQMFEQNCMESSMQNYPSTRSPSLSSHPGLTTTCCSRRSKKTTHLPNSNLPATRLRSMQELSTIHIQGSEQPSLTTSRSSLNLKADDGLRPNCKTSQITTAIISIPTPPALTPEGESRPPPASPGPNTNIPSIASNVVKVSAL

[5] = Inhibition of KvLQT/minK at 10 uM after 5 mins by patch clamp assay; summary of the method: as §2
[6] = molecular target: Potassium voltage-gated channel subfamily A member 5 (Homo sapiens) (UniProt P22460); assay: Inhibition of Kv1.5 at 10 uM after 5 mins by patch clamp assay; summary of the method: as §1
Chain of Potassium voltage-gated channel subfamily A member 5 (Homo sapiens) (P22460 whole entry): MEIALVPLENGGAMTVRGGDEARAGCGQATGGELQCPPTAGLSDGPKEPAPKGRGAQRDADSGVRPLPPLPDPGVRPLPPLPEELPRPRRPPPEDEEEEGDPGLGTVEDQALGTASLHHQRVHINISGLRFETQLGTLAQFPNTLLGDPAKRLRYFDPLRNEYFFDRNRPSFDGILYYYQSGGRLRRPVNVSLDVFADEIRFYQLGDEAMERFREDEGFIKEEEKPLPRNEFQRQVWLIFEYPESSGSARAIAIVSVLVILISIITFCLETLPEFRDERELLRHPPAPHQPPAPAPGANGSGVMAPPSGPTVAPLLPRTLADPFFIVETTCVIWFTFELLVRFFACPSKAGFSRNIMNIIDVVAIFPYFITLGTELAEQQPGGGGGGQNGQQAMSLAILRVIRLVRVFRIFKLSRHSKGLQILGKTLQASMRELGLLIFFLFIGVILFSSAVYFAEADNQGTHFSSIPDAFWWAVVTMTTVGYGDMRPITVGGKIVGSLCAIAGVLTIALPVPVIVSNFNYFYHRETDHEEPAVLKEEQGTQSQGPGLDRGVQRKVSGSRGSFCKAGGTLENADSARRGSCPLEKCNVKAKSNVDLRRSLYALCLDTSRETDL

Structure (SMILES): CCCNCC(O)COc1ccccc1C(=O)CCc1ccccc1 (racemic) [PROPAFENONE]
- inhibition [1]: 54.6%
- inhibition at 5 min, 10 µM (Kir2.1): 0.2%
- inhibition [2]: 60.2%
- IC50 [3]: 2200 nM
- inhibition [4]: 89.6%
- inhibition at 5 min, 10 µM (Kv4.3): 44.1%
- inhibition [5]: 33%
- inhibition [6]: 65.4%
